Calls of active or inactive are those of the source. The calls are words filed in the database; no cut-off is given here.

One assay concerns Mus musculus. As to the kind of experiment: In vivo inhibition of SRC in C57B6 mouse assessed as blocking of SRC pulldown at 5 mg/kg, ip measured after 2 to 4 hrs by Western blot analysis. In kind it is functional, organism-based. A digest of the protocol: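 Adult C57B6 mice, n = 2 per condition. Three intraperitoneal doses of 5 mg/kg, given every 12 h; vehicle is 5% DMSO/95% D5W. Spleens harvested 2 or 4 h after the last dose, homogenized and lysed in M-PER with protease/phosphatase inhibitors. Lysate incubated with 1 μM biotinylated probe TL13-68 overnight at 4 °C, streptavidin pulldown, SRC detected by Western blot.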

The target of assay [1] is Tyrosine-protein kinase ABL2 (Homo sapiens) (UniProt P42684). Nature of the assay: Binding affinity to wild-type human ABL2 (A248 to G542 residues) expressed in bacterial expression system assessed as residual binding level at 1 uM by Kinomescan method relative to control. A digest of the protocol:
(§1)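 KinomeScan, an active site-directed competition binding panel of 468 kinases. The test compound was at 1 μM. The readout is remaining kinase binding as a percentage of the DMSO control. Scores above 35% were treated as weak binding and not listed.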

Assay [2] has as its target Bone morphogenetic protein receptor type-1A (Homo sapiens) (UniProt P36894). As to the kind of experiment: Binding affinity to wild-type human partial length BMPR1A (Q214 to I532 residues) expressed in bacterial expression system assessed as residual binding level at 1 uM by Kinomescan method relative to control.
Assay [3] addresses Cyclin-dependent kinase 7 (Homo sapiens) (UniProt P50613). Nature of the assay: Binding affinity to wild-type human full length CDK7 (M1 to L344 residues) expressed in mammalian expression system assessed as residual binding level at 1 uM by Kinomescan method relative to control. A digest of the protocol: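 Active-site-directed KinomeScan competition binding panel covering 468 kinases, compound tested at 1 μM. Each readout is the kinase signal remaining with compound, expressed as a percentage of the DMSO control. […]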

In assay [4] the target is Receptor tyrosine-protein kinase erbB-3 (Homo sapiens) (UniProt P21860). As to the kind of experiment: Binding affinity to wild-type human partial length ERBB3 (G684 to A987 residues) expressed in mammalian expression system assessed as residual binding level at 1 uM by Kinomescan method relative to control.
Assay [5] deals with Receptor-type tyrosine-protein kinase FLT3 (Homo sapiens), P36888 [R834Q]. As to the kind of experiment: Binding affinity to human partial length FLT3 R834Q mutant (V592 to Y969 residues) expressed in mammalian expression system assessed as residual binding level at 1 uM by Kinomescan method relative to control. A digest of the protocol:
(§2)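 KinomeScan active site-directed competition binding panel (468 kinases), compound tested at 1 μM. Result expressed as remaining kinase signal versus DMSO control (percent of control).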

Assay [6] deals with Hormonally up-regulated neu tumor-associated kinase (Homo sapiens) (UniProt P57058). As to the kind of experiment: Binding affinity to wild-type human partial length HUNK (A31 to K354 residues) expressed in bacterial expression system assessed as residual binding level at 1 uM by Kinomescan method relative to control.
Sequence of Hormonally up-regulated neu tumor-associated kinase (Homo sapiens) (P57058 whole entry, the tested form may be a part): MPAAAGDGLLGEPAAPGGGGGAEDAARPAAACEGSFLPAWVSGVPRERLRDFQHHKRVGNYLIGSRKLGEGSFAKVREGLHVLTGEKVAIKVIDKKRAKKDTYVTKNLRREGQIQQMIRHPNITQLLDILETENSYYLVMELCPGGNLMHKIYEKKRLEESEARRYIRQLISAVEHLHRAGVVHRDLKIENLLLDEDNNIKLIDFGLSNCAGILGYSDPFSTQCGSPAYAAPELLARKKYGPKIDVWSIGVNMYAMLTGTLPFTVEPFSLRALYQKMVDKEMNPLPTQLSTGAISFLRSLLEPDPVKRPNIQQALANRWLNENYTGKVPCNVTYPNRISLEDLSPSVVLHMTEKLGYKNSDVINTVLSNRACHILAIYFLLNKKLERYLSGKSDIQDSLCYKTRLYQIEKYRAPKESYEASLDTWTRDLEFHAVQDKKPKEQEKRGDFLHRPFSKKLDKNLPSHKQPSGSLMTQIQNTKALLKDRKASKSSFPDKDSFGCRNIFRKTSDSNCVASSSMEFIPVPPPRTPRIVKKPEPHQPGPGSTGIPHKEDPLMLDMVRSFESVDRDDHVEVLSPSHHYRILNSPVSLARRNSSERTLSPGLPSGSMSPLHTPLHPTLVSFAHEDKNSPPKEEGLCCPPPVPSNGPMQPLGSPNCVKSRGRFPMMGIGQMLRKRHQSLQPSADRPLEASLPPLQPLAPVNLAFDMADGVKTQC
Assay [7] has as its target Tyrosine-protein kinase JAK2 (Homo sapiens) (UniProt O60674). Nature of the assay: Binding affinity to wild-type human partial length JAK2 JH1 catalytic domain (A829 to G1132 residues) expressed in mammalian expression system assessed as residual binding level at 1 uM by Kinomescan method relative to control. A digest of the protocol: (§3)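 Active-site-directed competition binding panel of 468 kinases (KinomeScan), compound at 1 μM. The read-out is kinase remaining bound, given as a percentage of the DMSO control. […]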

The subject of assay [8] is Mast/stem cell growth factor receptor Kit (Homo sapiens), P10721 [V559D]. As to the kind of experiment: Binding affinity to human partial length KIT V559D mutant (Y545 to D952 residues) expressed in bacterial expression system assessed as residual binding level at 1 uM by Kinomescan method relative to control. A digest of the protocol:
as §2

Assay [9] has as its system Leucine-rich repeat serine/threonine-protein kinase 2 (Homo sapiens), Q5S007 [G2019S]. Nature of the assay: Binding affinity to human partial length LRRK2 G2019S mutant (H970 to E2527 residues) expressed in mammalian expression system assessed as residual binding level at 1 uM by Kinomescan method relative to control. A digest of the protocol: as §2
For assay [10], the target named is Mitogen-activated protein kinase kinase kinase 2 (Homo sapiens) (UniProt Q9Y2U5). As to the kind of experiment: Binding affinity to wild-type human partial length MAP3K2 (S315 to H619 residues) expressed in mammalian expression system assessed as residual binding level at 1 uM by Kinomescan method relative to control. A digest of the protocol: as §3
Sequence of Mitogen-activated protein kinase kinase kinase 2 (Homo sapiens) (Q9Y2U5 whole entry, the tested form may be a part): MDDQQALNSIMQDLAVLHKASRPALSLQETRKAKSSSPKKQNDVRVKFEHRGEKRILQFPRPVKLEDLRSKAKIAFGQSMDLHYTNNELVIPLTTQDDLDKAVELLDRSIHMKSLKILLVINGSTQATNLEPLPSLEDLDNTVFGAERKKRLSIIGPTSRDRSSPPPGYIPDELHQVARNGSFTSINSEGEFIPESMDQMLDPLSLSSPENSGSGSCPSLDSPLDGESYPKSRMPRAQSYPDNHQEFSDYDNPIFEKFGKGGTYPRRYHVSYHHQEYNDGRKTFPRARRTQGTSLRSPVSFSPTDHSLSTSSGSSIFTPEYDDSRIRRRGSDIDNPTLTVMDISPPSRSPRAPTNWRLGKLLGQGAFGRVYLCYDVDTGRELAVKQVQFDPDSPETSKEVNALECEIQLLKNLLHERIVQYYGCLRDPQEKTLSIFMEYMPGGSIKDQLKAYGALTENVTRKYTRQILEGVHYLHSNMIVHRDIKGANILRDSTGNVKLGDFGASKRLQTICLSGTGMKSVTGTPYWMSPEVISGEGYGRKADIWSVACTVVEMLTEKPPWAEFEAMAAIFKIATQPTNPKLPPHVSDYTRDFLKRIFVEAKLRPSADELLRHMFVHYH
Assay [11] deals with MAP kinase-activated protein kinase 5 (Homo sapiens) (UniProt Q8IW41). Nature of the assay: Binding affinity to wild-type human partial length MAPKAPK5 (M1 to D322 residues) expressed in mammalian expression system assessed as residual binding level at 1 uM by Kinomescan method relative to control.
Sequence of MAP kinase-activated protein kinase 5 (Homo sapiens) (Q8IW41 whole entry, the tested form may be a part): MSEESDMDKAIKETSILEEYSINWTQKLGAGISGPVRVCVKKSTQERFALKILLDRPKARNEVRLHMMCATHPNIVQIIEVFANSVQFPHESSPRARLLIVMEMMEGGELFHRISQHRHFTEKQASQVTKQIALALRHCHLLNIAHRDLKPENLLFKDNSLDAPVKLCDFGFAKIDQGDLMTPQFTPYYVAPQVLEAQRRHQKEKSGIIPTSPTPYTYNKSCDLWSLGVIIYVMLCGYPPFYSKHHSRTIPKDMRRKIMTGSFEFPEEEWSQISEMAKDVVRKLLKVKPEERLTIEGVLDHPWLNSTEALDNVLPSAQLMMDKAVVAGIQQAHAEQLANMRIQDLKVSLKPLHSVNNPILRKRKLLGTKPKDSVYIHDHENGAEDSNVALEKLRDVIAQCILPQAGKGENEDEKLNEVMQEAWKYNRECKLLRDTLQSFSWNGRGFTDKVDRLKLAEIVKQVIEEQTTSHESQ
Assay [12] has as its target Serine/threonine-protein kinase Nek9 (Homo sapiens) (UniProt Q8TD19). Nature of the assay: Binding affinity to wild-type human partial length NEK9 (P32 to R328 residues) expressed in bacterial expression system assessed as residual binding level at 1 uM by Kinomescan method relative to control.
Assay [13] has as its target Mitogen-activated protein kinase 11 (Homo sapiens) (UniProt Q15759). As to the kind of experiment: Binding affinity to wild-type human full length p38-beta (M1 to Q364 residues) expressed in bacterial expression system assessed as residual binding level at 1 uM by Kinomescan method relative to control. A digest of the protocol:
as §1

Assay [14] has as its target Serine/threonine-protein kinase PAK 4 (Homo sapiens) (UniProt O96013). Nature of the assay: Binding affinity to wild-type human partial length PAK4 (Q144 to R438 residues) expressed in bacterial expression system assessed as residual binding level at 1 uM by Kinomescan method relative to control.
Assay [15] concerns the target Phosphatidylinositol 4-phosphate 3-kinase C2 domain-containing subunit beta (Homo sapiens) (UniProt O00750). As to the kind of experiment: Binding affinity to wild-type human partial length PIK3C2B (M1 to L1634 residues) expressed in mammalian expression system assessed as residual binding level at 1 uM by Kinomescan method relative to control.
In assay [16] the target is Phosphatidylinositol 4-kinase beta (Homo sapiens) (UniProt Q9UBF8). Nature of the assay: Binding affinity to wild-type human full length PIK4CB (M1 to M828 residues) expressed in mammalian expression system assessed as residual binding level at 1 uM by Kinomescan method relative to control. A digest of the protocol:
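Active-site-directed competition binding panel (KinomeScan) covering 468 kinases. Test agent was screened at 1 μM. The read-out is the remaining kinase signal expressed relative to a DMSO control. Scores above 35%, taken as weak binding, were not reported.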

Assay [17] concerns the target Receptor-interacting serine/threonine-protein kinase 1 (Homo sapiens) (UniProt Q13546). As to the kind of experiment: Binding affinity to wild-type human partial length RIPK1 (M1 to K305 residues) expressed in bacterial expression system assessed as residual binding level at 1 uM by Kinomescan method relative to control.
Assay [18] deals with STE20-like serine/threonine-protein kinase (Homo sapiens) (UniProt Q9H2G2). Nature of the assay: Binding affinity to wild-type human partial length SLK (S14 to A307 residues) expressed in bacterial expression system assessed as residual binding level at 1 uM by Kinomescan method relative to control.
Assay [19] has as its target Tyrosine-protein kinase receptor TYRO3 (Homo sapiens) (UniProt Q06418). Nature of the assay: Binding affinity to wild-type human partial length TYRO3 (S497 to T814 residues) expressed in bacterial expression system assessed as residual binding level at 1 uM by Kinomescan method relative to control.

Sequence of Phosphatidylinositol 4-kinase beta (Homo sapiens) (Q9UBF8 2-816 limits assumed): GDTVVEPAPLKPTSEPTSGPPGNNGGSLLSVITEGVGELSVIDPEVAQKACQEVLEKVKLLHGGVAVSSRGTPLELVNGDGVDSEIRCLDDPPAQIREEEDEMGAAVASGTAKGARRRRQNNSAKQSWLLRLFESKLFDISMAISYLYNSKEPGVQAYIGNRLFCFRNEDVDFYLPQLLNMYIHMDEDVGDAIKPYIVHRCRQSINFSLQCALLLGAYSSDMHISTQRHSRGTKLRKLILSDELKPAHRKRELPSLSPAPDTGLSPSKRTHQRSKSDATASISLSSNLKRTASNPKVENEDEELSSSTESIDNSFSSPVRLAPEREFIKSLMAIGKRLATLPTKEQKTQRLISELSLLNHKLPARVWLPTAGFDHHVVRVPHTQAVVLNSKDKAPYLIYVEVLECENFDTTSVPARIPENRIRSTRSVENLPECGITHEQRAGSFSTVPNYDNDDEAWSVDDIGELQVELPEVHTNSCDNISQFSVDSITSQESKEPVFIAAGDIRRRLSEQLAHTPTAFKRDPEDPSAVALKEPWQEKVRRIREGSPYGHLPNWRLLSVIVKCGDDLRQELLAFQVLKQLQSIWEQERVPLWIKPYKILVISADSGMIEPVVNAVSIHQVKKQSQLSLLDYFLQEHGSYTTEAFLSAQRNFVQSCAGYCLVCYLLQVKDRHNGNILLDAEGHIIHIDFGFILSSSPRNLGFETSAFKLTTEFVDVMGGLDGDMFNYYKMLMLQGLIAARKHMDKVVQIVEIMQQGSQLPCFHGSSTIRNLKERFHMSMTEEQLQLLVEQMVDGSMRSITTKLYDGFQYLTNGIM
Sequence of Tyrosine-protein kinase JAK2 (Homo sapiens) (O60674 whole entry, the tested form may be a part): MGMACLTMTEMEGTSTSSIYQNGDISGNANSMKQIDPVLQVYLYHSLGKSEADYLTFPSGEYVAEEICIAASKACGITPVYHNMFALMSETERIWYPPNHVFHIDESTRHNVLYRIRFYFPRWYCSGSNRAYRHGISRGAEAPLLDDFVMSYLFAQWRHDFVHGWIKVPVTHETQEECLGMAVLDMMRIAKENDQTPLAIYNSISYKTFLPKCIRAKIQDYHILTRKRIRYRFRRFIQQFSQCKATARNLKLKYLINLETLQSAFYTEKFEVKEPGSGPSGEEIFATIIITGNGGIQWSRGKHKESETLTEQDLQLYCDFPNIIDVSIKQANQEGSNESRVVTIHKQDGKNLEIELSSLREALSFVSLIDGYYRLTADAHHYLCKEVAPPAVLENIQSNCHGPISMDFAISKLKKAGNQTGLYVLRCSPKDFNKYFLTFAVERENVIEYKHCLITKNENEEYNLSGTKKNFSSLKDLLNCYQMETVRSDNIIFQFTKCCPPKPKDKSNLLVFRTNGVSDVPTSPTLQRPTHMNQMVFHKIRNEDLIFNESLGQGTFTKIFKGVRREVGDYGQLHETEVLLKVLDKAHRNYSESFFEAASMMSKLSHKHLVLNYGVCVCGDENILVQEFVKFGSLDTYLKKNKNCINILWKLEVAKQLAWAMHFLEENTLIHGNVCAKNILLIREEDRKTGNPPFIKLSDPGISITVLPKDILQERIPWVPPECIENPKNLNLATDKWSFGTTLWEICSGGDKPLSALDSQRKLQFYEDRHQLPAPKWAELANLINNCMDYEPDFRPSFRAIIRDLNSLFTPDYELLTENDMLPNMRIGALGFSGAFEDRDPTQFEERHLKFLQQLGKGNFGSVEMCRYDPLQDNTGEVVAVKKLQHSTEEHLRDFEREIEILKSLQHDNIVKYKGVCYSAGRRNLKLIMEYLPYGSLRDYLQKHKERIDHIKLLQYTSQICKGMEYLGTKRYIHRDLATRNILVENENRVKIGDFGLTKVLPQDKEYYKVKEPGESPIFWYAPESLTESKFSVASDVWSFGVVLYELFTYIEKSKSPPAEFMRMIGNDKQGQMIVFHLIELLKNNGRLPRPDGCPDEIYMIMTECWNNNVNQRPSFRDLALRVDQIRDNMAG
Sequence of Serine/threonine-protein kinase Nek9 (Homo sapiens) (Q8TD19 whole entry, the tested form may be a part): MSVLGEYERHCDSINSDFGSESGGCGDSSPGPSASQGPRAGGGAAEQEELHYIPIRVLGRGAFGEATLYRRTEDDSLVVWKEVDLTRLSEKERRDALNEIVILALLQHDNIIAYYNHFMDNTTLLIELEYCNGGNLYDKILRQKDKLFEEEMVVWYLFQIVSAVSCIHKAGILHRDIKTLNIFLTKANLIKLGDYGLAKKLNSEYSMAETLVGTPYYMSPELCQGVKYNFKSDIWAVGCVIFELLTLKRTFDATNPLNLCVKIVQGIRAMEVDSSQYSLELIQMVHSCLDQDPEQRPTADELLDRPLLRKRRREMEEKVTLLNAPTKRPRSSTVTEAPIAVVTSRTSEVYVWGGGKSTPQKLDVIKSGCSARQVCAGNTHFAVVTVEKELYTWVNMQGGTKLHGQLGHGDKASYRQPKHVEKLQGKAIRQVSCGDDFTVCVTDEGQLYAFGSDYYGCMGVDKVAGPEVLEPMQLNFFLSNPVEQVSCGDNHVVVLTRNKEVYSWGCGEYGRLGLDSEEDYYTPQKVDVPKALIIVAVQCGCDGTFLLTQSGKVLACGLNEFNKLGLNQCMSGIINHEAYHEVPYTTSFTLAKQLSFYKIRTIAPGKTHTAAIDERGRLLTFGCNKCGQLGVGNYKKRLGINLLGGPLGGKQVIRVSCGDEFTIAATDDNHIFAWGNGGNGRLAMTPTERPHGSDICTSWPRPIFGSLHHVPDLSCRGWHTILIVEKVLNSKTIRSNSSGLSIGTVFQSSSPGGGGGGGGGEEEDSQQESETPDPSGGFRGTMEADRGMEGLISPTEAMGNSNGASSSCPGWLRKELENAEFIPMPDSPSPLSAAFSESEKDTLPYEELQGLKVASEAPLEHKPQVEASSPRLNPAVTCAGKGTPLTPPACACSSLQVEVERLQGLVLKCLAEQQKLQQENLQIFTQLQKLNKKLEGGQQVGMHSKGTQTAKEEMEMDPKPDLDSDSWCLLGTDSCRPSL
Sequence of Cyclin-dependent kinase 7 (Homo sapiens) (P50613 whole entry, the tested form may be a part): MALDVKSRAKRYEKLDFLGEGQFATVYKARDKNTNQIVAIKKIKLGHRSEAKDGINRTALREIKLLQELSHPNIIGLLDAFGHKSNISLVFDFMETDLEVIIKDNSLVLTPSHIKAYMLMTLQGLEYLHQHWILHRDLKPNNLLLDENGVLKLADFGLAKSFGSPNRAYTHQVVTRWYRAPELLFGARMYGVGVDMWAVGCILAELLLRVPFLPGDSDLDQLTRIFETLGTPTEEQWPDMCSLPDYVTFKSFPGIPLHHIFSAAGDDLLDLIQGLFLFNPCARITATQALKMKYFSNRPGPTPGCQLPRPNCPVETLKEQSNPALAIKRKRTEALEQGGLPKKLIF

Consider `C=CC(=O)Nc1ccccc1Nc1nc(Nc2ccc(N3CCN(C)CC3)cc2)ncc1C(=O)Nc1c(C)cccc1Cl`, for which the inhibition result in the assay on Mus musculus is “Active”. In addition, the Activity in [1] turned out to be 0.35%; in assay [2] it was 100%; in assay [3], 100%; in [4], 89%; in assay [5] it was 100%; in assay [6], 100%. In addition, the Activity turned out to be 90% in assay [7]; 21% in assay [8]; 100% in assay [9]; 94% in assay [10]; 100% in assay [11]; 100% in assay [12]. Also, the Activity was determined as 98% in [13]; 100% in [14]; 100% in [15]; 91% in [16]; 100% in assay [17]; 100% in [18]. In addition, the Activity in assay [19] amounted to 89%.
